We go through six compounds from ChEMBL document CHEMBL3045447, “Isolation and structural elucidation of eight new related analogues of the mycotoxin (-)-botryodiplodin from Penicillium coalescens” (2007).

Common to all, as to format: functional
The subject of experiment [1] is Oncopeltus fasciatus. The experiment in a line: Insecticidal activity against Oncopeltus fasciatus fourth-instar larvae assessed as insect mortality measured after 72 hr post compound application. The procedure, abridged:
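Treated nymphs confined in a 9 cm Petri dish with food and water ad libitum. Acetone-only controls run in parallel. Acute toxicity scored as dead insects after 72 h, in triplicate. LD50 (µg/nymph) from linear regression of probit mortality on log dose.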

Experiment [2] has as its system Ceratitis capitata. Kind of experiment: Insecticidal activity against Ceratitis capitata 2 to 3 days old adult male flies assessed as insect mortality measured after 10 days post compound application. Put shortly:
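Topical dose in 1 µL acetone applied by micropipet to the ventral abdomen of ice-anaesthetised 2–3-day-old adults, five males plus five females per group. Controls got acetone alone. Flies kept in a netted box with diet and water ad libitum. Mortality scored every 24 h for 10 days, in triplicate. LD50 from probit of mortality vs log dose.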

Experiment [3] concerns Phytophthora citrophthora. Kind of experiment: Antifungal activity against Phytophthora citrophthora CECT 2353 at 0.2 mg/disk after 72 hr by paper disk agar diffusion assay. Put shortly:
(§1)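 Paper disk–agar diffusion, triplicate. Fungus grown on PDA 7 days at 28 °C. Conidia suspended at ca. 10^6/mL in 0.05% Tween 80. 1 mL seeded into 15 mL PDA. After solidification, four 0.5 cm paper disks loaded with test product. Inhibition zone (mm) read at 72 h. Solvent-only disks as negative control; benomyl disks, dose set per species, as positive control.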
(Agar diffusion results depend on both activity and mobility in agar.)

Experiment [4] has as its system Verticillium dahliae. The experiment in a line: Antifungal activity against Verticillium dahliae CCM 269 at 0.2 mg/disk after 72 hr by paper disk-agar diffusion assay. Put shortly:
as §1

Experiment [5] has as its system Staphylococcus aureus. Kind of experiment: Antibacterial activity against Staphylococcus aureus CECT 86 at 0.2 mg/disk after 24 hr by paper disk agar diffusion assay. The procedure, abridged: (§2)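 Paper disk–agar diffusion, triplicate. Each bacterium grown 24 h in Nutrient Broth at 28 °C or 37 °C, per organism. 1 mL suspension inoculated into a plate, then 15 mL Plate Count Agar added. Five loaded disks placed after solidification. Plates incubated 24 h dark at 28 or 37 °C. Halo measured. Solvent-only disks as negative control; tetracycline chlorhydrate as positive control.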

Experiment [6] has as its system Verticillium dahliae. The experiment in a line: Antifungal activity against Verticillium dahliae CCM 269 at 0.25 ug/disk after 72 hr by paper disk-agar diffusion assay. Particulars: CCM 269, 72 h, read-out: IZ. The procedure, abridged: as §1
Experiment [7] concerns Aspergillus parasiticus. The experiment in a line: Antifungal activity against Aspergillus parasiticus CECT 2681 at 1 ug/disk after 72 hr by paper disk agar diffusion assay. To be noted: CECT 2681, 72 h, read-out: IZ. The procedure, abridged:
as §1

In experiment [8] the test system is Penicillium italicum. The experiment in a line: Antifungal activity against Penicillium italicum CECT 2294 at 0.2 ug/disk after 72 hr by paper disk-agar diffusion assay. To be noted: CECT 2294, 72 h, read-out: IZ. Put shortly:
as §1

The subject of experiment [9] is Fusarium oxysporum f. sp. niveum. The experiment in a line: Antifungal activity against Fusarium oxysporum f. sp. niveum CCM 259 at 5 ug/disk after 72 hr by paper disk-agar diffusion assay. To be noted: CCM 259, 72 h, read-out: IZ. Put shortly: as §1
Experiment [10] has as its system Fusarium culmorum. The experiment in a line: Antifungal activity against Fusarium culmorum CECT 2148 at 10 ug/disk after 72 hr by paper disk agar diffusion assay. To be noted: CECT 2148, 72 h, read-out: IZ. Put shortly:
as §1

The subject of experiment [11] is Trichoderma viride. The experiment in a line: Antifungal activity against Hypocrea rufa CECT 2423 at 1 ug/disk after 72 hr by paper disk agar diffusion assay. To be noted: CECT 2423, 72 h, read-out: IZ. The procedure, abridged: as §1
Experiment [12] has as its system Fusarium oxysporum f. sp. gladioli. Kind of experiment: Antifungal activity against Fusarium oxysporum f. sp. gladioli CCM 233 at 10 ug/disk after 72 hr by paper disk agar diffusion assay. Particulars: CCM 233, 72 h, read-out: IZ. The procedure, abridged: as §1
Experiment [13] deals with Colletotrichum gloeosporioides. Kind of experiment: Antifungal activity against Colletotrichum gloeosporioides CECT 2859 at 0.5 ug/disk after 72 hr by paper disk-agar diffusion assay. Particulars: CECT 2859, 72 h, read-out: IZ. The procedure, abridged:
as §1

Experiment [14] relates to Trichothecium roseum. Kind of experiment: Antifungal activity against Trichothecium roseum CECT 2410 at 5 ug/disk after 72 hr by paper disk agar diffusion assay. To be noted: CECT 2410, 72 h, read-out: IZ. The procedure, abridged:
as §1

In experiment [15] the test system is Phytophthora citrophthora. The experiment in a line: Antifungal activity against Phytophthora citrophthora CECT 2353 at 1.5 ug/disk after 72 hr by paper disk agar diffusion assay. Particulars: CECT 2353, 72 h, read-out: IZ. The procedure, abridged:
as §1

Experiment [16] has as its system Escherichia coli. Kind of experiment: Antibacterial activity against Escherichia coli CECT 405 at 0.2 mg/disk after 24 hr by paper disk agar diffusion assay. The procedure, abridged:
as §2

Experiment [17] relates to Pectobacterium carotovorum. Kind of experiment: Antibacterial activity against Pectobacterium carotovorum CECT 225 at 0.2 mg/disk […] by paper disk-agar diffusion assay.
For experiment [18], the system named is Bacillus cereus. The experiment in a line: Antibacterial activity against Bacillus cereus CECT 148 at 0.2 mg/disk after 24 hr by paper disk agar diffusion assay. Put shortly: as §2
In experiment [19] the test system is Enterococcus faecalis. Kind of experiment: Antibacterial activity against Enterococcus faecalis CECT 481 at 0.2 mg/disk after 24 hr by paper disk agar diffusion assay. Put shortly: as §2

Take `CC(=O)O[C@@H]1OC[C@@H](C(C)=O)[C@H]1C` (relative stereo) [Botryodiplodin acetate]: the LD50 in [1] amounted to 12.19 µg.

Consider `CC(=O)[C@@H]1COC(O)[C@@H]1C` (single isomer, unassigned; (-)) [(-)-BOTRYODIPLODIN], for which the LD50 in experiment [1] is 5.55 µg; in experiment [2] it was 12.9 µg. Further, the figures for the “inhibition zone (IZ)” value in experiment [3], in [4] and in experiment [5] were 8.21 mm, 17.31 mm and 13.53 mm, respectively.

As for `C=C(C(C)=O)[C@@H](C)CO[C@@H]1OC[C@@H](C(C)=O)[C@H]1C` [(-)-2-EPI-BOTRYODIPLODINENONE], the LD50 in experiment [1] is >15 µg.

Take `CC(=O)[C@@H]1CO[C@@H](O[C@@H]2OC[C@@H](C(C)=O)[C@H]2C)[C@@H]1C` [(-)-BOTRYODIPLODIN DIMER]: the LD50 in experiment [1] is >15 µg.

In the case of `CCCCNC(=O)n1c(NC(=O)OC)nc2ccccc21` [BENOMYL], in [6], the zone of inhibition at 0.25 µg/disc worked out at 14.3 mm. Also, the zone of inhibition at 1 µg/disc in [7] came to 8.33 mm; in [11], 12.3 mm. The zone of inhibition at 0.2 µg/disc in [8] is 16.7 mm. For the same compound, the zone of inhibition at 5 µg/disc in [9] stood at 17.3 mm; in experiment [14], 29.7 mm. In addition, the zone of inhibition at 10 µg/disc in experiment [10] was determined as 19 mm; in experiment [12], 9.33 mm. Moreover, the zone of inhibition at 0.5 µg/disc in experiment [13] was 26.7 mm. Further, in experiment [15], the zone of inhibition at 1.5 µg/disc is 17.1 mm.

For `CN(C)[C@@H]1C(O)=C(C(N)=O)C(=O)[C@@]2(O)C(O)=C3C(=O)c4c(O)cccc4[C@@](C)(O)[C@H]3C[C@@H]12.Cl` [TETRACYCLINE HYDROCHLORIDE], the “inhibition zone (IZ)” value in [16] was 24 mm; in experiment [5] it was 16.67 mm; in experiment [17], 34.67 mm; in experiment [18] it was 18.33 mm; in experiment [19], 31.67 mm.
